Measured values reported in ChEMBL document CHEMBL1143090, “Structure-activity relationship and liver microsome stability studies of pyrrole necroptosis inhibitors” (Bioorg Med Chem Lett, 2008).
The source made the active and inactive calls. The rule behind the calls is not given here.

How the values were obtained:
Jurkat [1] = assay: Inhibition of TNF-alpha-induced necroptosis in FADD-deficient human Jurkat T cells; format: functional, cell-based
Procedure, shortened: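 FADD-deficient variant of human Jurkat T cells given 10 ng/mL human TNF-α alongside increasing test compound concentrations for 24 h. Viability read by ATP-based assay; EC50 from the concentration series.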

Jurkat [2] = assay: Inhibition of necroptosis in TNF-alpha-induced human Jurkat T cells assessed as cell viability at 30 uM after 24 hrs; format: functional, cell-based
Procedure, shortened: (§1)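 FADD-deficient Jurkat, L929 and mouse adult lung fibroblast cells exposed 24 hr to 10 ng/mL human TNF-α and/or 100 µM zVAD.fmk, with compound at 30 µM. ATP-based viability, normalized to compound-treated cells without necroptotic stimulus (100%); N = 2, standard deviation.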

L929 [3] = assay: Inhibition of necroptosis in zVAD-induced mouse L929 cells assessed as cell viability at 30 uM after 24 hrs; format: functional, cell-based; procedure, shortened: as §1
L929 [4] = assay: Inhibition of necroptosis in TNF-alpha-induced mouse L929 cells assessed as cell viability at 30 uM after 24 hrs; format: functional, cell-based; procedure, shortened: as §1
Mus musculus = species: Mus musculus; assay: Inhibition of necroptosis in zVAD-induced mouse fibroblast assessed as cell viability at 30 uM after 24 hrs; format: functional; procedure, shortened: as §1
[5] = Metabolic stability assessed as half life in mouse liver microsomes; format: ADME, Microsome
Procedure, shortened: (§2)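 Pooled mouse liver microsomes (0.5 mg/mL protein) with 3 µM final compound and 1 mM NADPH, sampled at 0, 5, 15, 30, 60 min; no-NADPH incubation as negative control. Methanol quench, LC/MS (N=3) against internal standard; ln peak-area ratio vs time slope gives k, t1/2 = 0.693/k, CLint = V(0.693)/t1/2.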

[6] = Intrinsic clearance in mouse liver microsome; format: ADME; settings: liver microsomes; procedure, shortened: as §2

**Q.** With `CN(Cc1c(F)cccc1Cl)C(=O)c1cccn1C` as the compound, how does the EC50 (Jurkat [1]) read?
**A.** > 20000 nM

**Q.** For `CC(NC(=O)c1cccn1C(C)C)c1c(F)cccc1Cl` (racemic), which EC50 (Jurkat [1]) is on record?
**A.** 2100 nM

**Q.** Which EC50 (Jurkat [1]) does the source give for `Cn1cc(C#N)cc1C(=O)NCc1c(F)cccc1Cl` here?
**A.** > 20000 nM

**Q.** For `CC(C)n1cccc1C(=O)NCc1c(F)cccc1Cl`, which EC50 (Jurkat [1]) is on record?
**A.** 440 nM

**Q.** For `CCCCC(NC(=O)c1cccn1C(C)C)c1c(F)cccc1Cl` (racemic), which EC50 (Jurkat [1]) is on record?
**A.** > 20000 nM

**Q.** Which results are given for `CN1C(=O)C(Cc2c[nH]c3ccccc23)NC1=S` (racemic) [NECROSTATIN]?
**A.** EC50 (Jurkat [1]): 50 nM; Activity (Jurkat [2]): Active; Activity (L929 [3]): Active; Activity (L929 [4]): Active; Activity (Mus musculus): Active

**Q.** For `CC(C)n1cccc1C(=O)N[C@@H](C)c1c(F)cccc1Cl`, which EC50 (Jurkat [1]) is on record?
**A.** 520 nM

**Q.** Which EC50 (Jurkat [1]) does the source give for `Cn1cccc1C(=O)NCc1c(F)cccc1Cl` here?
**A.** 900 nM

**Q.** Which EC50 (Jurkat [1]) does the source give for `Cc1cc[nH]c1C(=O)NCc1c(F)cccc1Cl` here?
**A.** 4900 nM

**Q.** For `Cc1ccn(C(C)C)c1C(=O)NCc1c(F)cccc1Cl`, which EC50 (Jurkat [1]) is on record?
**A.** 7800 nM

**Q.** Which EC50 (Jurkat [1]) does the source give for `CC(C)n1cccc1C(=O)N[C@H](C)c1c(F)cccc1Cl` here?
**A.** > 20000 nM

**Q.** With `CC(C)n1c(C#N)ccc1C(=O)NCc1c(F)cccc1Cl` as the compound, how does the EC50 (Jurkat [1]) read?
**A.** 1400 nM

**Q.** Which EC50 (Jurkat [1]) does the source give for `CC(C)n1cc(C#N)cc1C(=O)NCc1c(F)cccc1Cl` here?
**A.** > 20000 nM

**Q.** With `Cn1c(C#N)ccc1S(=O)(=O)NCc1c(F)cccc1Cl` as the compound, how does the EC50 (Jurkat [1]) read?
**A.** > 20000 nM

**Q.** With `CC(c1ccccc1)n1cccc1C(=O)NCc1c(F)cccc1Cl` (centres undefined) as the compound, how does the EC50 (Jurkat [1]) read?
**A.** > 20000 nM

**Q.** With `Cn1c(C#N)ccc1C(=O)NCc1c(F)cccc1Cl` as the compound, how does the EC50 (Jurkat [1]) read?
**A.** 340 nM

**Q.** For `Cc1ccccc1C(=O)NCc1c(F)cccc1Cl`, which half-life [5] is on record?
**A.** 3.23 h

**Q.** What about the microsomal CLint [6] of the same compound?
**A.** 7.13 µL/min/mg

**Q.** With `Cn1c(Cl)ccc1C(=O)NCc1c(F)cccc1Cl` as the compound, how does the EC50 (Jurkat [1]) read?
**A.** 740 nM

**Q.** With `Cc1ccn(C)c1C(=O)NCc1c(F)cccc1Cl` as the compound, how does the EC50 (Jurkat [1]) read?
**A.** > 20000 nM

**Q.** For `O=C(NCc1c(F)cccc1Cl)c1cccn1Cc1ccccc1`, which EC50 (Jurkat [1]) is on record?
**A.** > 20000 nM

**Q.** With `CCn1c(Br)ccc1C(=O)NCc1c(F)cccc1Cl` as the compound, how does the EC50 (Jurkat [1]) read?
**A.** 2400 nM

**Q.** For `C[C@H](NC(=O)c1snnc1C1CC1)c1c(F)cccc1Cl`, which half-life [5] is on record?
**A.** 0.542 h

**Q.** What about the microsomal CLint [6] of the same compound?
**A.** 42.6 µL/min/mg

**Q.** And the Activity (Jurkat [2])?
**A.** Active

**Q.** What about the Activity (L929 [3]) of the same compound?
**A.** Active

**Q.** What about the Activity (L929 [4]) of the same compound?
**A.** Active

**Q.** And the Activity (Mus musculus)?
**A.** Active

**Q.** For `O=C(NCc1c(F)cccc1Cl)c1ccc[nH]1`, which EC50 (Jurkat [1]) is on record?
**A.** > 20000 nM

**Q.** For `CCn1c(C#N)ccc1C(=O)NCc1c(F)cccc1Cl`, which EC50 (Jurkat [1]) is on record?
**A.** 1900 nM
